Source: ChEMBL document CHEMBL4699644, “Discovery of a potent dual inhibitor of wild-type and mutant respiratory syncytial virus fusion proteins through the modulation of atropisomer interconversion properties” (Bioorg Med Chem, 2020)

Assays:
[1] = Permeability of compound incubated for 4 hrs by PAMPA assay; assay type: ADME; conditions: read-out: permeability
Outline: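 Artificial membrane permeation run 4 h at room temperature and quantified by UV plate reader. Apparent permeability calculated at pH 6.2.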

CYP3A = test: Inhibition of human liver microsomes CYP3A at 10 uM using testosterone as substrate in presence of NADPH preincubated for 30 mins followed by substrate addition and measured after 10 mins by LC/MS analysis; assay type: ADME, Microsome; conditions: probe testosterone, time 40 min
Outline: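 Compound preincubated 0 or 30 min at 37 °C with human liver microsomes (0.5 mg protein/mL) in sodium–potassium phosphate buffer pH 7.4 with NADPH-regenerating system. Then diluted 10-fold into secondary buffer with testosterone 250 μM plus NADPH-regenerating system and incubated 10 min. Stopped with acetonitrile containing internal standard, centrifuged, LC-MS/MS. Value is the difference in % inhibition between 0- and 30-min preincubation.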

[2] = Protein binding in mouse plasma at 1 ug/ml incubated for 4 hrs by LC-MS analysis; assay type: ADME, cell-free; conditions: at 1 µg/mL, read-out: PPB (converted)
Outline: (§1)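 Equilibrium dialysis with 12–14 kDa cutoff membrane. Compound dissolved in DMSO and spiked into blank plasma at 1 μg/mL final. Plasma dialysed against phosphate buffer pH 7.4 at 37 °C, 5% CO2, 4 h. Compound in plasma and buffer measured by LC-MS/MS and % bound calculated.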

[3] = Protein binding in human plasma at 1 ug/ml incubated for 4 hrs by LC-MS analysis; assay type: ADME, cell-free; conditions: at 1 µg/mL, read-out: PPB (converted); outline: as §1

Row | SMILES | Papp at 4 h [1] | inhibition at 10 min, 10 µM (CYP3A) | fraction unbound at 4 h, 1 ug/ml [2] | fraction unbound at 4 h, 1 ug/ml [3]
1 | CN1CCNC(=O)COc2ccc(F)cc2C(=O)N2CCCC[C@H]2c2cc3nc([C@H]4C[C@@H](O)C4)cc1n3n2 | 28 ×10⁻⁶ cm/s |  |  | 
2 | Cc1ccc2c(c1)C(=O)N1CCCC[C@H]1c1cc3nc([C@H]4C[C@H](O)C4)cc(n3n1)N(C)CCNC(=O)CO2 |  | 57% | 0.222 | 0.112
3 | CN1CCNC(=O)COc2ccc(Cl)cc2C(=O)N2CCCCC2c2cc3nc(N4CCC4)cc1n3n2 (stereo unspecified) |  | -2.9% |  | 
4 | CN1CCNC(=O)COc2ccc(F)cc2C(=O)N2CCCC[C@H]2c2cc3nc([C@H]4C[C@H](O)C4)cc1n3n2 | 27 ×10⁻⁶ cm/s | 0.4% |  | 
5 | CN1CCNC(=O)COc2ccc(Cl)cc2C(=O)N2CCCC[C@H]2c2cc3nc([C@H]4C[C@H](O)C4)cc1n3n2 |  | -1.4% | 0.145 | 0.093

The next lines start with the values.

Row | Papp at 4 h [1] | inhibition at 10 min, 10 µM (CYP3A) | fraction unbound at 4 h, 1 ug/ml [2] | fraction unbound at 4 h, 1 ug/ml [3] | SMILES
6 | 0.3 ×10⁻⁶ cm/s |  |  |  | CN1CCNC(=O)COc2ccc(F)cc2C(=O)N2CCCC[C@H]2c2cc3nc(N4CC[C@H](N)C4)cc1n3n2
7 |  | 60.1% | 0.031 | 0.064 | Cc1ccc2c(c1)C(=O)N1CCCCC1c1cc3nc(N4CCC4)cc(n3n1)N(C)CCNC(=O)CO2 (stereo unspecified)
8 | 5.9 ×10⁻⁶ cm/s |  |  |  | CNC1CN(c2cc3n4nc(cc4n2)[C@@H]2CCCCN2C(=O)c2cc(F)ccc2OCC(=O)NCCN3C)C1
9 | 3.3 ×10⁻⁶ cm/s |  |  |  | CN1CCNC(=O)COc2ccc(F)cc2C(=O)N2CCCC[C@H]2c2cc3nc(N4CC(N)C4)cc1n3n2
10 | 80 ×10⁻⁶ cm/s | -4.7% | 0.02 | 0.13 | CN1CCNC(=O)COc2ccc(F)cc2C(=O)N2CCCC[C@H]2c2cc3nc(N4CCC4)cc1n3n2
11 | 8 ×10⁻⁶ cm/s |  |  |  | CN1CCNC(=O)COc2ccc(F)cc2C(=O)N2CCCC[C@H]2c2cc3nc(N4CC(O)C4)cc1n3n2
